PMI act: increases human mannose-6-phosphate isomerase activity; purified human PMI, coupled resazurin fluorescence, 20 min; active compounds read high; 1 = vehicle control, 0 substrate-free wells; activation factor at 20 µM; hit rate 0.005% among 190,000;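 active means activation factor of 2 or more at 20 µM, relative to plate controls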
PMI act hi M6P: PMI (human) activation, high substrate. hit rate 0.34% among 190,000. AID 1216. activation factor at 20 µM. P34949. coupled PMI enzyme assay, resazurin fluorescence, 20 min; active compounds read high; 1 = untreated enzyme, 0 = substrate-free blank;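 active means activation factor of 2 or more at 20 µM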
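Technique: Diaphorase-driven resazurin-to-resorufin fluorescence, excitation 544, emission 590 nm | Assay system: Human PMI in coupled enzyme assay | Times: Enzyme reaction with compound 20 min at room temperature | Medium: HEPES-buffered pH 7.4 with magnesium and detergent | Reagent: Mannose-6-phosphate 1.0 mM (near-saturating) plus 0.22 mM NADP+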
TNAP inh no acc: TNAP (human) inhibition, acceptor-free conditions; P05186; purified TNAP, CDP-star luminescence, 30 min; inhibition, % at 20 µM; hit rate 0.26% among 200,000; AID 1012;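 active means tissue-nonspecific alkaline phosphatase inhibition above about 50% at 20 µM in the single-dose screen, limit read from the data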
Target sequence (P05186 whole entry, looked up): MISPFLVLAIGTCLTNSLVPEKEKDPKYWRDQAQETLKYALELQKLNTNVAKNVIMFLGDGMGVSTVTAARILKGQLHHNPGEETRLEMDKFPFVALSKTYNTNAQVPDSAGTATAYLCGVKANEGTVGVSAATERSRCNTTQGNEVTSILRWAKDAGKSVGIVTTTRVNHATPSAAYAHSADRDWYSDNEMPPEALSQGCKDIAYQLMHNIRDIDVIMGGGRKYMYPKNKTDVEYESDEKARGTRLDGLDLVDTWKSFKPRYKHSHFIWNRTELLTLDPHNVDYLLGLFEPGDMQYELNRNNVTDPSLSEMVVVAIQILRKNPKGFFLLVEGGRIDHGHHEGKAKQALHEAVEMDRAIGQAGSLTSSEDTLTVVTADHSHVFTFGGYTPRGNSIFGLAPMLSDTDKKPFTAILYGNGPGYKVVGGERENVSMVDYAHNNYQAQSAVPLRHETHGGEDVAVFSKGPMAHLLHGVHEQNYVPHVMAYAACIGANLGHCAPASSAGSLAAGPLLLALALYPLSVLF
TNAP inh hi DEA: inhibitors of human TNAP at high phosphate acceptor concentration | AID 1135 | P05186 | inhibition, % at 20 µM | hit rate 0.03% among 200,000 | purified TNAP, CDP-star luminescence, 1 M DEA;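 active means over 50% inhibition of tissue-nonspecific alkaline phosphatase at 20 µM in the single-dose screen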
TNAP act hi DEA: activators of human TNAP at high phosphate acceptor concentration; P05186; purified TNAP, CDP-star luminescence, 1 M DEA, 30 min; active compounds read high; 0 = EDTA background, 1 = DMSO-only activity; activation factor at 20 µM; 200,000 tested, under 10 active;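 active means activation factor at least 2 at 20 µM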
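Measured by: Luminescent substrate turnover signal | Test system: Human TNAP | Input: TNAP 1/800 final | Dosing: 20 µM single point | Schedule: 30 min, room temperature | Controls: EDTA wells as negative control, DMSO wells as positive control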
Large screens that a line does not name were inactive. Sampled rows, rich in hits. Any-hit rate of the full collection: about 0.62%.

CCOC(=O)C(C)On1c(-c2ccc(Cl)cc2)nc2ccc([N+](=O)[O-])cc21 (configuration not stated)	PMI act hi M6P 2
Cc1cccc(C(=O)n2cnnc2N)c1	none
COc1ccc(-c2nc(SC)n(C(=O)c3ccco3)n2)cc1	TNAP inh no acc 51.7
CN(C)c1ccc(/C=C2/NC(=O)NC2=O)cc1	none
Cc1cc(C(=O)N/N=C/c2cccnc2)cs1	none
CCN(CC)c1ccc(C(=O)N/N=C(\C)c2ccc(OC)c(OC)c2)cc1	none
COc1ccc(C2CC(c3cccs3)=NN2S(C)(=O)=O)cc1OC (configuration not stated)	none
Cc1c(CCO)sc[n+]1CC(=O)OCCC12CC3CC(CC(C3)C1)C2	TNAP inh no acc 61.9
COCCCNC(=S)NCCCNc1nc2cc3c(cc2cc1C#N)OCO3	PMI act hi M6P 2.1
COc1ccc(/C(C)=N/Nc2cccc(C(=O)O)c2)cc1OC	PMI act hi M6P 2.5
CN1CCc2cc(Cl)c(O)cc2[C@@H](c2ccccc2)C1	none
CCOc1cccc2sc(NN)nc12	PMI act hi M6P 2.2
CC(C)c1cc(C(=O)N/N=C/c2ccco2)n[nH]1	TNAP inh no acc 61
NC(=S)N=Nc1c(O)[nH]c2ccccc12	TNAP inh no acc 65
O=C(O)c1cc(N/N=C/C(Cl)=C/c2ccccc2)ccc1Cl	none
COc1ccc(CCN(C)C(=S)NC(=O)c2ccc(F)cc2Cl)cc1OC	none
Cc1ncc(CO)c(/C=N/NC(=O)c2cc(Br)ccc2O)c1O	TNAP inh no acc 58
Clc1ccc(-c2cn3cccnc3n2)cc1	none
Cc1c(NC(=O)CSc2n[nH]c(-c3ccccc3)n2)c(=O)n(-c2ccccc2)n1C	TNAP inh no acc 52.8
COc1ccc(CN2CCN(C(=O)C3CCC(CNS(=O)(=O)c4ccccc4)CC3)CC2)c(OC)c1OC (configuration not stated)	none
Cc1cc(C(=O)NCCN2C(=O)S/C(=C\c3cccs3)C2=O)ccc1[N+](=O)[O-]	none
Cc1cc(C)c2ccc(=S)[nH]c2n1	PMI act hi M6P 2.5
CCCc1n[nH]c2c1C(=O)C(C(=O)OC)C(C)(C)C2 (configuration not stated)	TNAP inh no acc 61
C=CCSc1n[nH]c(-c2ccc(OCCC)cc2)n1	TNAP inh no acc 50.0
Cc1ccc(C2=NNC3(CCOC(C)(C)C3)S2)cc1 (configuration not stated)	none
COc1cc(/C=N/Nc2cccc(C)c2)ccc1OC(=O)c1cccs1	PMI act hi M6P 2.1
CSCc1nc2scc(-c3ccccc3)c2c(=O)[nH]1	none
O=C(N/N=C/c1ccco1)c1cc(-c2ccc(Cl)s2)[nH]n1	TNAP inh no acc 54
C=C1c2cc(C)ccc2NC(=O)N1c1ccccc1	PMI act hi M6P 2.9
CCCCCCn1c(N)c(C#N)c2ccc([N+](=O)[O-])cc2c1=O	none
Cc1ncc(C[n+]2csc(CCOC(=O)CC34CC5CC(CC(C5)C3)C4)c2C)c(N)n1	none
Cc1ccc(OCCN2C(=O)C(=O)c3cccc(C)c32)cc1	none (no result: PMI act, PMI act hi M6P)
CCC(O)CC(C(=O)NNc1ccccc1)C(=O)NNc1ccccc1 (configuration not stated)	PMI act hi M6P 2.8
Cc1cc(-c2csc(N)n2)c(C)n1CCc1ccccc1	PMI act hi M6P 2
CCC1=C/C(=C/c2sc3ccccc3[n+]2CC)CC(C)(C)C1	PMI act hi M6P 2.3
COc1cc(/C=C2\SC(c3ccc(C)cc3)=NC2=O)cc(OC)c1OC	none
CCN1/C(=C\C(=S)Nc2ccccc2)Sc2ccccc21	none (no result: PMI act, PMI act hi M6P)
O=C(CSc1n[nH]c(-c2ccccc2)n1)Nc1ncccn1	none
C/C(N)=C(/C#N)C(=O)CSc1n[nH]c(-c2ccccc2Br)n1	TNAP inh no acc 91.9
O=C(CSc1n[nH]c(-c2ccccc2)n1)NCc1cccc(C(=O)O)c1	TNAP inh no acc 69.5
c1ccc(Cn2ncc3c2ncn2c(-c4ccncc4)nnc32)cc1	none
CCOC(=O)C(C)c1nc2ccccc2[nH]c1=O (configuration not stated)	none
